Test results as given in ChEMBL document CHEMBL4371051, “Synthesis and SAR of novel capsazepine analogs with significant anti-cancer effects in multiple cancer types” (Bioorg Med Chem, 2019).
The source made the active and inactive calls. The rule behind the calls is not given here.

Experiments:
HeLa [1] = experiment: Antiproliferative activity against human HeLa cells after 24 hrs by cell titer 96 aqueous non-radioactive cell proliferation assay; assay type: functional, cell-based
Procedure, shortened: (§1)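 Cells kept in high-glucose DMEM with 10% FBS and 1% penicillin/streptomycin at 37°C, 5% CO2. They were exposed for 24 h to compound in serum-free DMEM, with final EtOH ≤0.1% (ethanol stocks made fresh). Viability was read by MTS absorbance against vehicle-treated controls; n=4 per group.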

[2] = Toxicity in athymic nude mouse xenografted with human HeLa cells assessed as effect on respiration at 40 ug, administered intra-tumorally every day for 14 days; conditions: in vivo, other, 336 h
MDA-MB-231 = experiment: Antiproliferative activity against human MDA231 cells after 24 hrs by cell titer 96 aqueous non-radioactive cell proliferation assay; assay type: functional, cell-based; conditions: MDA-MB-231, 24 h; procedure, shortened: as §1
PC-3 = experiment: Antiproliferative activity against human PC3 cells after 24 hrs by cell titer 96 aqueous non-radioactive cell proliferation assay; assay type: functional, cell-based; conditions: PC-3, 24 h; procedure, shortened: as §1
HeLa [3] = experiment: Antitumor activity against human HeLa cells xenografted in athymic nude mouse assessed as tumor volume at 40 ug, administered intra-tumorally every day for 14 days (reference value: 562 mm3); assay type: functional
[4] = Toxicity in athymic nude mouse xenografted with human HeLa cells assessed as decrease in body weight at 40 ug, administered intra-tumorally every day for 14 days; conditions: in vivo, other, 336 h
[5] = Toxicity in athymic nude mouse xenografted with human HeLa cells assessed as effect on mobility at 40 ug, administered intra-tumorally every day for 14 days; conditions: in vivo, other, 336 h
[6] = Toxicity in athymic nude mouse xenografted with human HeLa cells assessed as effect on adjacent non-malignant tissues at 40 ug, administered intra-tumorally every day for 14 days; conditions: in vivo, other, 336 h
[7] = Toxicity in athymic nude mouse xenografted with human HeLa cells assessed as effect on motor functions at 40 ug, administered intra-tumorally every day for 14 days; conditions: in vivo, other, 336 h
HeLa [8] = experiment: Potency index, ratio of capsazepine IC50 to compound IC50 for antiproliferative activity against human HeLa cells; assay type: functional
[9] = Toxicity in athymic nude mouse xenografted with human HeLa cells assessed as effect on neurological function at 40 ug, administered intra-tumorally every day for 14 days; conditions: in vivo, other, 336 h
[10] = target: Transient receptor potential cation channel subfamily V member 1 (Homo sapiens) (UniProt Q8NER1); experiment: Antagonist activity at TRPV1 (unknown origin) expressed in CHO cells assessed as inhibition of capsaicin-induced increase in calcium influx at 1 uM pretreated before 100 nM capsaicin addition by Calcium 6 dye-based FLIPR assay; assay type: cell-based
Transient receptor potential cation channel subfamily V member 1 (Homo sapiens), sequence (Q8NER1 whole entry): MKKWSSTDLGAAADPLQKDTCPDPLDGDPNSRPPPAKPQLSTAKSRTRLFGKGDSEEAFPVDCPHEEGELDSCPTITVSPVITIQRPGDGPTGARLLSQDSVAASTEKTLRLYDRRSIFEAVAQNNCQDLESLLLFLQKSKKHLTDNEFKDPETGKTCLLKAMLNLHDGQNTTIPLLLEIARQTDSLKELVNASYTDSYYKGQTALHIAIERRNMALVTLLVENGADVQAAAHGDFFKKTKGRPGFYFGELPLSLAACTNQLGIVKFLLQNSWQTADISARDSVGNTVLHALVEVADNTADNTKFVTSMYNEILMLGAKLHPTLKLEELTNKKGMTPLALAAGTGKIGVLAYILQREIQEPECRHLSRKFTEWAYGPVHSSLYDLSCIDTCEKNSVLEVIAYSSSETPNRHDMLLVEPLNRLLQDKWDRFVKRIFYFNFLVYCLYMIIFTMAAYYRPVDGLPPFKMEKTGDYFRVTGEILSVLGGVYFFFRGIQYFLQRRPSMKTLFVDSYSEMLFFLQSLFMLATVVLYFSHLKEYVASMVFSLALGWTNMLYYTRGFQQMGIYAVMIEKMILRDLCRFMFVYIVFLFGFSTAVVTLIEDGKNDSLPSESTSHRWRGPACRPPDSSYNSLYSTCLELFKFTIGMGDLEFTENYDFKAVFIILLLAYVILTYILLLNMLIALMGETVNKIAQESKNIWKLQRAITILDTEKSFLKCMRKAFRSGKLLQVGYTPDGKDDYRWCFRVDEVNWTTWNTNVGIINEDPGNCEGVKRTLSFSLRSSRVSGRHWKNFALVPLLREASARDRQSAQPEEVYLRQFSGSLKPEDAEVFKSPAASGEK
Procedure, shortened: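 CHO-TRPV1 cells, 9x10³ per well, loaded with Calcium 6 dye for 2 h. Cells were pretreated with 1 μM compound, then challenged with 100 nM capsaicin. TRPV1 inhibition was judged from the change in fluorescence at 535 nm.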

NCI-H460 = experiment: Antiproliferative activity against human NCI-H460 cells after 24 hrs by cell titer 96 aqueous non-radioactive cell proliferation assay; assay type: functional, cell-based; conditions: NCI-H460, 24 h; procedure, shortened: as §1
[11] = target: Transient receptor potential cation channel subfamily V member 1 (Homo sapiens) (UniProt Q8NER1); experiment: Agonist activity at TRPV1 (unknown origin) expressed in CHO cells assessed as increase in calcium influx at 1 uM by Calcium 6 dye-based FLIPR assay; assay type: cell-based
Procedure, shortened: (§2)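 CHO cells stably overexpressing TRPV1, grown at 37°C in 5% CO2. 9x10³ cells per well, loaded with Calcium 6 dye for 2 h. Dose-response curves were run, then compounds at 1 μM were compared with 100 nM capsaicin as the positive control and 1 μM CPZ as the negative control. Calcium influx was read as the change in fluorescence at 535 nm; n=3 per group.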

HSC-3 = experiment: Antiproliferative activity against human HSC3 cells after 24 hrs by cell titer 96 aqueous non-radioactive cell proliferation assay; assay type: functional, cell-based; conditions: HSC-3, 24 h; procedure, shortened: as §1
[12] = target: Transient receptor potential cation channel subfamily V member 1 (Homo sapiens) (UniProt Q8NER1); experiment: Agonist activity at TRPV1 (unknown origin) expressed in CHO cells assessed as increase in calcium influx by Calcium 6 dye-based FLIPR assay; assay type: cell-based; procedure, shortened: as §2

Row | Structure (SMILES) | IC50 (HeLa [1]) | other results
1 | CC(C)C1c2cc(O)c(O)cc2CCN1C(=S)NCCc1ccc(Cl)cc1Cl (configuration not stated) | 46 µM | –
2 | COc1ccc(CCNC(=S)N2CCc3cc(O)c(O)cc3C2)cc1 | > 100 µM | –
3 | CN(CCc1ccc(O)c(O)c1)C(=S)NCCc1ccc(Cl)cc1 | 30 µM | –
4 | Oc1cc2c(cc1O)CN(C(=S)NCc1ccccc1)CC2 | > 100 µM | –
5 | COc1cc2c(cc1OC)CN(C(=S)NCCc1ccc(Cl)cc1)CC2 | > 100 µM | –
6 | CN(Cc1ccc(O)c(O)c1)C(=S)NCCc1ccc(Cl)cc1 | > 100 µM | –
7 | Oc1ccc2c(c1)CCCN(C(=S)NCCc1ccc(Cl)cc1)C2 | 65 µM | –
8 | Oc1cc2c(cc1O)CN(C(=S)NCCc1ccc(Cl)cc1)CCC2 [CAPSAZEPINE] | 30 µM | –
9 | CC(C)C1c2cc(O)c(O)cc2CCN1C(=S)NCCc1ccc(Cl)cc1 (configuration not stated) | 55 µM | –
10 | COc1cc2c(cc1OC)CN(C(=O)NCCc1ccc(Cl)cc1)CC2 | > 100 µM | –
11 | Oc1ccc2c(c1)CN(C(=S)NCCc1ccc(Cl)cc1)CCC2 | 50 µM | –
12 | CC(C)C1c2cc(O)c(O)cc2CCN1C(=S)NCc1ccccc1 (configuration not stated) | 35 µM | –
13 | CC(C)C1c2cc(O)c(O)cc2CCN1C(=S)NCCc1ccc(F)cc1 (configuration not stated) | 28 µM | –
14 | Oc1cc2c(cc1O)CN(C(=S)NCCc1ccc(Cl)cc1)C2 | 85 µM | –
15 | CC(C)C1c2cc(O)c(O)cc2CCN1C(=S)NCCc1ccccc1 (configuration not stated) | 67 µM | –
16 | CN(CCc1ccc(O)c(O)c1)C(=O)NCCc1ccc(Cl)cc1 | > 30 µM | –
17 | COc1ccc(CN(C)C(=O)NCCc2ccc(Cl)cc2)cc1OC | > 30 µM | –
18 | Oc1cc2c(cc1O)CN(C(=S)NCCc1ccc(Cl)cc1Cl)CC2 | 30 µM | –
19 | COc1ccc2c(c1)CN(C(=S)NCCc1ccc(Cl)cc1)CCC2 | > 100 µM | –
20 | CN(Cc1ccc(O)c(O)c1)C(=O)NCCc1ccc(Cl)cc1 | 30 µM | –
21 | COc1ccc2c(c1)CCCN(C(=S)NCCc1ccc(Cl)cc1)C2 | > 100 µM | –

Molecules with a lower IC50 (HeLa [1]), results first:

Row | IC50 (HeLa [1]) | Structure (SMILES) | other results
22 | 20 µM | Oc1cc2c(cc1O)C(c1ccccc1)N(C(=S)NCCc1ccc(Cl)cc1Cl)CC2 (configuration not stated) | –
23 | < 5 µM | Oc1cc2c(cc1O)C(c1ccccc1)N(C(=S)NCc1ccccc1)CC2 (configuration not stated) | Activity [2]: Non-Toxic; IC50 (MDA-MB-231): 32 µM; IC50 (PC-3): 2.5 µM; Activity (HeLa [3]): 283 mm3; Activity [4]: Non-Toxic; Activity [5]: Non-Toxic; Activity [6]: Non-Toxic; Activity [7]: Non-Toxic; Ratio IC50 (HeLa [8]): 6; Activity [9]: Non-Toxic; inhibition [10]: inactive; IC50 (NCI-H460): 42 µM; Activity [11]: inactive; IC50 (HSC-3): 2 µM
24 | 24 µM | COc1ccc(CCNC(=S)N2CCc3cc(O)c(O)cc3C2c2ccccc2)cc1 (configuration not stated) | –
25 | < 10 µM | Oc1cc2c(cc1O)CN(C(=S)NCCc1ccc(Cl)cc1)CC2 | Activity [2]: Non-Toxic; IC50 (MDA-MB-231): 5 µM; IC50 (PC-3): 13 µM; Activity (HeLa [3]): 351 mm3; Activity [4]: Non-Toxic; Activity [5]: Non-Toxic; Activity [6]: Non-Toxic; Activity [7]: Non-Toxic; Activity [12]: Dose-dependent effect; Activity [9]: Non-Toxic; IC50 (NCI-H460): 23 µM; IC50 (HSC-3): 20 µM
26 | 25 µM | Oc1cc2c(cc1O)CN(C(=S)NCCc1ccc(F)cc1)CC2 | –
27 | 15 µM | O=C(NCCc1ccc(Cl)cc1)N1CCc2cc(O)c(O)cc2C1 | –
28 | 25 µM | Oc1cc2c(cc1O)C(c1ccccc1)N(C(=S)NCCc1ccccc1)CC2 (configuration not stated) | –
29 | 17 µM | Oc1cc2c(cc1O)C(c1ccccc1)N(C(=S)NCCc1ccc(F)cc1)CC2 (configuration not stated) | –
30 | 25 µM | Oc1cc2c(cc1O)CN(C(=S)NCCc1ccccc1)CC2 | –
31 | < 5 µM | Oc1cc2c(cc1O)C(c1ccccc1)N(C(=S)NCCc1ccc(Cl)cc1)CC2 (configuration not stated) | –
